Source: ChEMBL document CHEMBL1287807, “Novel TNF-α converting enzyme (TACE) inhibitors as potential treatment for inflammatory diseases” (Bioorg Med Chem Lett, 2010)
One block for each molecule: values may come before it.

Legend:
[1] = molecular target: Disintegrin and metalloproteinase domain-containing protein 17 (Homo sapiens, UniProt P78536); experiment: Inhibition of TACE
Blood = experiment: Antiinflammatory activity in human whole blood assessed as inhibition of LPS-induced TNFalpha production after 3.5 hrs by ELISA; format: functional
Method in brief: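 Human whole blood, diluted 1:1 in serum-free RPMI with L-glutamine, Pen-Strep and HEPES, is preincubated with compound for 1 h at 37 °C. It is then stimulated with LPS. Supernatant is harvested after 3.5 h incubation, and TNF-α concentration is measured by ELISA.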

[2] = molecular target: Matrix metalloproteinase-9 (Homo sapiens, UniProt P14780); experiment: Inhibition of MMP9
Matrix metalloproteinase-9, sequence (P14780 whole entry): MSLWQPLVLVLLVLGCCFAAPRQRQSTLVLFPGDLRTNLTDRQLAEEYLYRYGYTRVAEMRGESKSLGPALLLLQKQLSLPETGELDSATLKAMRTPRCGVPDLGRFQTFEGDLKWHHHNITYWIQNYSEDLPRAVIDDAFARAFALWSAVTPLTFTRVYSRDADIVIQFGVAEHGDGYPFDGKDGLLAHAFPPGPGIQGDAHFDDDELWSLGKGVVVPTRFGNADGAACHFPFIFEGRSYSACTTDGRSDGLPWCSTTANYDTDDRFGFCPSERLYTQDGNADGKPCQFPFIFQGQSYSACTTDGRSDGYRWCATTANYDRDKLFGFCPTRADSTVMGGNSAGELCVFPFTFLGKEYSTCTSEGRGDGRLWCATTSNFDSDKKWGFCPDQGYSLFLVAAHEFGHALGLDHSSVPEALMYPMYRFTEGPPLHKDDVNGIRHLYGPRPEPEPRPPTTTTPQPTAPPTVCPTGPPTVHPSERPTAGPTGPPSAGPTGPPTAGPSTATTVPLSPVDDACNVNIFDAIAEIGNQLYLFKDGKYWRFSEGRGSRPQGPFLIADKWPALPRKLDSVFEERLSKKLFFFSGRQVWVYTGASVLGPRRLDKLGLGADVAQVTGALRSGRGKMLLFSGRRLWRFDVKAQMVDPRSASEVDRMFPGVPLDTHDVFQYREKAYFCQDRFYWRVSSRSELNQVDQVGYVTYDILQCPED

Matrilysin = molecular target: T1, Matrilysin (Homo sapiens, UniProt P09237); experiment: Inhibition of MMP7
T1 sequence (P09237 whole entry): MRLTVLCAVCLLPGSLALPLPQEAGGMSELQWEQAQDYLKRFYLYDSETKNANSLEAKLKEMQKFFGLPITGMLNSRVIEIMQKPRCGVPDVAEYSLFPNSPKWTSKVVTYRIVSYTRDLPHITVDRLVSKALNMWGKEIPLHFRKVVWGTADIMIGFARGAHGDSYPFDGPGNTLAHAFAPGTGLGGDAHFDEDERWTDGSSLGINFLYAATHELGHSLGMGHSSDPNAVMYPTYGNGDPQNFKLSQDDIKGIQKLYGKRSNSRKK

[3] = Oral bioavailability in rat at 10 mg/kg; format: ADME, organism-based; details: in vivo
Stromelysin-1 = Stromelysin-1 (Homo sapiens, UniProt P08254); experiment: Inhibition of MMP3
Stromelysin-1, sequence (P08254 whole entry, the tested form may be a part): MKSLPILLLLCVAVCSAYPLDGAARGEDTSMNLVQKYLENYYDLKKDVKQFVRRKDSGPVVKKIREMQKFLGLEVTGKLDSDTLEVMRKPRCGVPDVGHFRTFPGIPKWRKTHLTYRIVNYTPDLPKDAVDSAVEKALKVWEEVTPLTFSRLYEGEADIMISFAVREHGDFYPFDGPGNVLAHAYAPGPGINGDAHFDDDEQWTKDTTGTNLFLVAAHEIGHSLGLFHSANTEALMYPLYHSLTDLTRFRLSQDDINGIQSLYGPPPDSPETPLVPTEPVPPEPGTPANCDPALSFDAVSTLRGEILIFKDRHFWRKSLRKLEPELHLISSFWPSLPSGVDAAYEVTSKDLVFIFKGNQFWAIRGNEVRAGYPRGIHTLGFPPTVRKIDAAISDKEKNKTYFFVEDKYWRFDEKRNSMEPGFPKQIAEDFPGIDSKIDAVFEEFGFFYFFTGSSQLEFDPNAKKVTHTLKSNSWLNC

[4] = molecular target: T2, Disintegrin and metalloproteinase domain-containing protein 10 (Homo sapiens, UniProt O14672); experiment: Inhibition of ADAM10
T2 sequence (O14672 whole entry): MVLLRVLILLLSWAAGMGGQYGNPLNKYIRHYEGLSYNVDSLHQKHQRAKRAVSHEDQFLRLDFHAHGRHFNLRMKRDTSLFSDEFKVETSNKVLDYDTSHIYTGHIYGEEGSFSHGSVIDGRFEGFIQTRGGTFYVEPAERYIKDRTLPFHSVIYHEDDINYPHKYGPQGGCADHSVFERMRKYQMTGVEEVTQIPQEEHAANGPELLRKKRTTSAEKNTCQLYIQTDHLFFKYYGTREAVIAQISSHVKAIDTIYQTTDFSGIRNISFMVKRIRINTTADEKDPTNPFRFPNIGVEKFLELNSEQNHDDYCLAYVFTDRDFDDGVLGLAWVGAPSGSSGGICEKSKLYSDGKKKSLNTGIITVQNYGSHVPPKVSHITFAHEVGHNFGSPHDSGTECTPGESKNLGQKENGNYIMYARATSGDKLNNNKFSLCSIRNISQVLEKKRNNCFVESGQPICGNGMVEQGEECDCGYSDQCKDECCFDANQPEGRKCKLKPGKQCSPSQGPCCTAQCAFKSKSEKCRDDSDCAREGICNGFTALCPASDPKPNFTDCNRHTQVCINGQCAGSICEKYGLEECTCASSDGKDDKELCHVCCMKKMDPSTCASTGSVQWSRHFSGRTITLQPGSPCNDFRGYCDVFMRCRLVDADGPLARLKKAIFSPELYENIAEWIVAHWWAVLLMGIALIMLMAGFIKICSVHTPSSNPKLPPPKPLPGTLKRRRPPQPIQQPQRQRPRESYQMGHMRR

[5] = AUC in rat at 10 mg/kg, po; format: ADME, organism-based; design: dose 10 mg/kg, route oral; details: plasma
Method in brief: (§1)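 Compound dosed as its Na+ salt, intravenously or orally, at the dose given in each line. AUC is reported in uM.h.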

[6] = Tmax in rat at 10 mg/kg, po; format: ADME, organism-based; design: dose 10 mg/kg, route oral; details: in vivo
Collagenase 3 = Collagenase 3 (Homo sapiens, UniProt P45452); experiment: Inhibition of MMP13
[7] = AUC in monkey at 3 mg/kg, po; format: ADME, organism-based, Macaca mulatta; design: dose 3 mg/kg, route oral; details: rhesus monkey, plasma; method in brief: as §1
[8] = molecular target: 72 kDa type IV collagenase (Homo sapiens, UniProt P08253); experiment: Inhibition of MMP2
72 kDa type IV collagenase, sequence (P08253 whole entry): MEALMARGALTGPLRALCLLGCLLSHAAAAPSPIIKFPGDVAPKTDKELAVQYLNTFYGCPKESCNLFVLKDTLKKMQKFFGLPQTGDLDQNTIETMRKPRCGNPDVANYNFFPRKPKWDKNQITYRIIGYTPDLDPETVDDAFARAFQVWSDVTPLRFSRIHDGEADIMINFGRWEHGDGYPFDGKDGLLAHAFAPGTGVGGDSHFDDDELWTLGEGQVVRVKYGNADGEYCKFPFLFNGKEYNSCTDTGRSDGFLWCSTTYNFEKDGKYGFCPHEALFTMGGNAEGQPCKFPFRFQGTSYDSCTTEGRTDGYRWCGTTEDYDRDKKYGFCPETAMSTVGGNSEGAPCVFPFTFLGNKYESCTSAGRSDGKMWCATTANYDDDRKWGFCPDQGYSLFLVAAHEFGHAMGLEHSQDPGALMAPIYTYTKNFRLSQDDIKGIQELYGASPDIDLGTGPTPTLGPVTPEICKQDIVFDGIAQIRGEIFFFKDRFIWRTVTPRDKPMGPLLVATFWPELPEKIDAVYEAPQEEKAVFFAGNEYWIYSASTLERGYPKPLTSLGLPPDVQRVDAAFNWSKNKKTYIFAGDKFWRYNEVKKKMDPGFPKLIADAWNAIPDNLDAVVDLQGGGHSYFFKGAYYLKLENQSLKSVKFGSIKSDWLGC

[9] = AUC in monkey at 1 mg/kg, iv; format: ADME, organism-based, Macaca mulatta; design: dose 1 mg/kg, route intravenous; details: rhesus monkey, plasma; method in brief: as §1
[10] = Clearance in dog at 0.5 mg/kg, iv; format: ADME, organism-based, Canis lupus familiaris; design: dose 0.5 mg/kg, route intravenous; details: in vivo
[11] = Tmax in monkey at 3 mg/kg, po; format: ADME, organism-based, Macaca mulatta; design: dose 3 mg/kg, route oral; details: rhesus monkey, in vivo
[12] = Oral bioavailability in dog at 5 mg/kg; format: ADME, organism-based, Canis lupus familiaris; details: in vivo
[13] = Clearance in rat at 3 mg/kg, iv; format: ADME, organism-based; design: dose 3 mg/kg, route intravenous; details: in vivo
[14] = Clearance in monkey at 1 mg/kg, iv; format: ADME, organism-based, Macaca mulatta; design: dose 1 mg/kg, route intravenous; details: rhesus monkey, in vivo
[15] = Tmax in dog at 5 mg/kg, po; format: ADME, organism-based, Canis lupus familiaris; design: dose 5 mg/kg, route oral; details: in vivo
[16] = AUC in dog at 5 mg/kg, po; format: ADME, organism-based, Canis lupus familiaris; design: dose 5 mg/kg, route oral; details: plasma
[17] = Oral bioavailability in monkey at 3 mg/kg; format: ADME, organism-based, Macaca mulatta; details: rhesus monkey, in vivo
[18] = Half life in monkey at 1 mg/kg, iv; format: ADME, organism-based, Macaca mulatta; design: dose 1 mg/kg, route intravenous; details: rhesus monkey, in vivo
[19] = Half life in dog at 0.5 mg/kg, iv; format: ADME, organism-based, Canis lupus familiaris; design: dose 0.5 mg/kg, route intravenous; details: in vivo
[20] = Half life in rat at 3 mg/kg, iv; format: ADME, organism-based; design: dose 3 mg/kg, route intravenous; details: in vivo
[21] = AUC in dog at 0.5 mg/kg, iv; format: ADME, organism-based, Canis lupus familiaris; design: dose 0.5 mg/kg, route intravenous; details: plasma
Interstitial collagenase = molecular target: T3, Interstitial collagenase (Homo sapiens, UniProt P03956); experiment: Inhibition of MMP1
T3 sequence (P03956 whole entry): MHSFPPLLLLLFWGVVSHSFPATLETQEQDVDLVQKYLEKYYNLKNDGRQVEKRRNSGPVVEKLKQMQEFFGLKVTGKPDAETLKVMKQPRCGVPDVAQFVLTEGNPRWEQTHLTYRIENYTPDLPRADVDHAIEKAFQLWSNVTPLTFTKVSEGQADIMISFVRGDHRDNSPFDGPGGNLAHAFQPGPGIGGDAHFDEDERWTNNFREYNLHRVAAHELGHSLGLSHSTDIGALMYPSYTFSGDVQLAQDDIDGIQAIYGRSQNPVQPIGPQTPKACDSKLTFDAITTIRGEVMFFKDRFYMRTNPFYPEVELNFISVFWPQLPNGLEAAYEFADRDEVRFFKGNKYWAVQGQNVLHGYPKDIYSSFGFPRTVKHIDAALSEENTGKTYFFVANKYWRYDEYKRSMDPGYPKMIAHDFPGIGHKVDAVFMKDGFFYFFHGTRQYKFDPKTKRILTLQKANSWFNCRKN

[22] = AUC in rat at 3 mg/kg, iv; format: ADME, organism-based; design: dose 3 mg/kg, route intravenous; details: plasma; method in brief: as §1

Disintegrin and metalloproteinase domain-containing protein 17, sequence (P78536 whole entry, the tested form may be a part): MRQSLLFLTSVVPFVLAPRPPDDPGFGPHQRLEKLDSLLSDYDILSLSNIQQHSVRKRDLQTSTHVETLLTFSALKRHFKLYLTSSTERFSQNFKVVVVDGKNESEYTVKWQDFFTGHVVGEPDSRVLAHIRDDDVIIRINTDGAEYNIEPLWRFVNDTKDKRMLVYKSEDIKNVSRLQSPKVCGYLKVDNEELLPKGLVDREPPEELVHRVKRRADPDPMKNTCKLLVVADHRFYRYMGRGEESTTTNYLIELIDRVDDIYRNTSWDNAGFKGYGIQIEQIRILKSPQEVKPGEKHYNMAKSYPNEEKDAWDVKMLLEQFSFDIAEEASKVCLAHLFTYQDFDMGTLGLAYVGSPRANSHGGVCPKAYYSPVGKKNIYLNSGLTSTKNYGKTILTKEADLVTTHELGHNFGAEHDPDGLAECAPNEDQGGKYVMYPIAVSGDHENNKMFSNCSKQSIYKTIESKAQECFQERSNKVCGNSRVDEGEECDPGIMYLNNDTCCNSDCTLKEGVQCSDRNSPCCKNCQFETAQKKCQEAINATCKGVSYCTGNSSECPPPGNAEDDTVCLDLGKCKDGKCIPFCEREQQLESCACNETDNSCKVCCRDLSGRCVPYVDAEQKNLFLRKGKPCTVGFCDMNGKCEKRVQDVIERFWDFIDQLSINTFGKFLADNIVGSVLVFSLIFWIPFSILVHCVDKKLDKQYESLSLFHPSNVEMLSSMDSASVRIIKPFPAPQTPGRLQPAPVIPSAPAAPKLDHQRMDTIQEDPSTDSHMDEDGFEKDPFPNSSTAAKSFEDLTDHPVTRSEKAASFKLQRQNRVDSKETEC

Compound: COc1ccc2c(c1)C(=O)N(C[C@@]1(C#Cc3cccnc3)NC(=O)NC1=O)C2
Ki [1]: 0.62 nM | IC50 [2]: 1010 nM | IC50 (Matrilysin): > 40000 nM | bioavailability [3]: 15% | IC50 (Stromelysin-1): 5800 nM | IC50 [4]: 22 nM | AUC [5]: 4 µM·h | Tmax [6]: 2.2 h | IC50 (Collagenase 3): 2920 nM | AUC [7]: 2.6 µM·h | IC50 [8]: 431 nM | Activity (Blood): 220 nM | AUC [9]: 3.8 µM·h | clearance [10]: 317 mL/min/kg | Tmax [11]: 1.2 h | bioavailability [12]: 9% | clearance [13]: 317 mL/min/kg | clearance [14]: 217 mL/min/kg | Tmax [15]: 6 min | AUC [16]: 1.1 µM·h | bioavailability [17]: 23% | half-life [18]: 2.4 h | half-life [19]: 0.9 h | half-life [20]: 2.2 h | AUC [21]: 1.3 µM·h | IC50 (Interstitial collagenase): 5200 nM | AUC [22]: 7.3 µM·h

Compound: COc1ccc2c(c1)C(=O)N(C[C@@]1(C#Cc3cnc4[nH]cnc4c3)NC(=O)NC1=O)C2
Ki [1]: 0.92 nM | Activity (Blood): 193 nM

Compound: COc1ccc2c(c1)C(=O)N(C[C@@]1(C#Cc3ccc(/C=N/O)cc3)NC(=O)NC1=O)C2
Ki [1]: 0.16 nM | Activity (Blood): 167 nM

Compound: COc1ccc2c(c1)C(=O)N(C[C@@]1(C#Cc3ccc4[nH]c(=O)[nH]c4c3)NC(=O)NC1=O)C2
Ki [1]: 0.53 nM | Activity (Blood): 240 nM

Compound: COc1ccc2c(c1)C(=O)N(C[C@@]1(C#Cc3ccc([C@H](C)N)cc3)NC(=O)NC1=O)C2
Ki [1]: 2.35 nM | Activity (Blood): 621 nM

Compound: COc1ccc2c(c1)C(=O)N(C[C@@]1(C#Cc3ccc(C(=O)NC4CC4)cc3)NC(=O)NC1=O)C2
Ki [1]: 2.55 nM | Activity (Blood): 487 nM

Compound: COc1ccc2c(c1)C(=O)N(C[C@@]1(C#Cc3ccccc3C)NC(=O)NC1=O)C2
Ki [1]: 2 nM | Activity (Blood): 3142 nM

Compound: COc1ccc2c(c1)C(=O)N(C[C@@]1(C#Cc3ccccc3F)NC(=O)NC1=O)C2
Ki [1]: 0.13 nM | Activity (Blood): 617 nM

Compound: COc1ccc2c(c1)C(=O)N(C[C@@]1(C#Cc3cccc(C#N)c3)NC(=O)NC1=O)C2
Ki [1]: 0.06 nM | Activity (Blood): 273 nM

Compound: COc1ccc2c(c1)C(=O)N(C[C@@]1(C#Cc3cccc(C(N)=O)c3)NC(=O)NC1=O)C2
Ki [1]: 0.85 nM

Compound: COc1ccc2c(c1)C(=O)N(C[C@@]1(C#Cc3cccc(C(C)C)c3)NC(=O)NC1=O)C2
Ki [1]: 0.5 nM | Activity (Blood): 19000 nM

Compound: COc1ccc2c(c1)C(=O)N(C[C@@]1(C#Cc3ccccc3C(N)=O)NC(=O)NC1=O)C2
Ki [1]: 2.78 nM | Activity (Blood): 5311 nM

Compound: COc1ccc2c(c1)C(=O)N(C[C@@]1(C#Cc3ccccc3)NC(=O)NC1=O)C2
Ki [1]: 0.14 nM | Activity (Blood): 784 nM

Further lines, with some results ahead:

Ki [1]: 0.1 nM
Compound: CCN1CCN(c2ccc(O)c(-c3ccc(C#C[C@]4(CN5Cc6ccc(OC)cc6C5=O)NC(=O)NC4=O)cc3F)n2)CC1
Activity (Blood): 40 nM

Ki [1]: 0.17 nM
Compound: COc1ccc2c(c1)C(=O)N(C[C@@]1(C#Cc3ccc4[nH]ccc4c3)NC(=O)NC1=O)C2
Activity (Blood): 751 nM

Ki [1]: 0.5 nM
Compound: COc1ccc2c(c1)C(=O)N(C[C@@]1(C#Cc3ccc(C(C)=O)cc3)NC(=O)NC1=O)C2
Activity (Blood): 352 nM

Ki [1]: 0.52 nM
Compound: COc1ccc2c(c1)C(=O)N(C[C@@]1(C#Cc3ccc4cnn(C)c4c3)NC(=O)NC1=O)C2
Activity (Blood): 10400 nM

Ki [1]: 0.16 nM
Compound: CCN1CCN(/C(=N\O)c2ccc(C#C[C@]3(CN4Cc5ccc(OC)cc5C4=O)NC(=O)NC3=O)cc2)CC1
Activity (Blood): 20 nM

Ki [1]: 0.26 nM
Compound: COc1ccc2c(c1)C(=O)N(C[C@@]1(C#Cc3ccc(F)cc3)NC(=O)NC1=O)C2
Activity (Blood): 1675 nM

Ki [1]: 0.19 nM
Compound: COc1ccc2c(c1)C(=O)N(C[C@@]1(C#Cc3ccc4cc[nH]c4c3)NC(=O)NC1=O)C2
Activity (Blood): 2965 nM

Ki [1]: 0.22 nM
Compound: COc1ccc2c(c1)C(=O)N(C[C@@]1(C#Cc3ccc(/C(=N/O)N4CCN(C)CC4)cc3)NC(=O)NC1=O)C2
Activity (Blood): 33 nM

Ki [1]: 0.29 nM
Compound: CCN1CCN(Cc2ccc(C#C[C@]3(CN4Cc5ccc(OC)cc5C4=O)NC(=O)NC3=O)cc2)CC1
Activity (Blood): 239 nM

Ki [1]: 0.56 nM
Compound: COc1ccc2c(c1)C(=O)N(C[C@@]1(C#Cc3ccc(C(N)=O)cc3)NC(=O)NC1=O)C2
Activity (Blood): 165 nM

Ki [1]: 0.72 nM
Compound: COc1ccc2c(c1)C(=O)N(C[C@@]1(C#Cc3cccc(C)c3)NC(=O)NC1=O)C2
Activity (Blood): 5148 nM

Ki [1]: 0.47 nM
Compound: COc1ccc2c(c1)C(=O)N(C[C@@]1(C#Cc3ccc(CC4CCN(C)CC4)nc3)NC(=O)NC1=O)C2
Activity (Blood): 195 nM

Ki [1]: 0.07 nM
Compound: COc1ccc2c(c1)C(=O)N(C[C@@]1(C#Cc3ccc(-c4ncccc4O)cc3)NC(=O)NC1=O)C2
Activity (Blood): 117 nM

Ki [1]: 0.2 nM
Compound: COc1ccc2c(c1)C(=O)N(C[C@@]1(C#Cc3cccc(F)c3)NC(=O)NC1=O)C2
Activity (Blood): 873 nM

Ki [1]: 0.41 nM
Compound: COc1ccc(C#C[C@]2(CN3Cc4ccc(OC)cc4C3=O)NC(=O)NC2=O)cc1
Activity (Blood): 1332 nM

Ki [1]: 0.6 nM
Compound: COc1ccc2c(c1)C(=O)N(C[C@@]1(C#Cc3ccc4[nH]cnc4c3)NC(=O)NC1=O)C2
Activity (Blood): 211 nM

Ki [1]: 0.18 nM
Compound: CCN1CCN(/C(=N\O)c2ccc(C#C[C@]3(CN4Cc5ccc(OC)cc5C4=O)NC(=O)NC3=O)cn2)CC1
Activity (Blood): 87 nM
